In the library only some 3.1% were active in any assay of this set; here they are far more common.
miR-122 sensor: miR-122 Renilla sensor signal increase in Huh7, primary screen, miR-122 inhibitor project, cell-based, single point, plate reader. hit rate 0.3% among 340,000. AID 602342, 2012. activation (reporter increase), % at 12.5 µM. Huh7 miR-122 Renilla luciferase sensor, 48 h; neutral wells = 0, positive control = 100;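 active = mean replicate activation score at least 90 and every replicate individually at or above 90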;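 note: higher luciferase means less miR-122 activity so hits act as miR-122 inhibitors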
rRNA inh HTS: reduced GFP signal of wild-type E. coli, primary screen, bacterial rRNA inhibitor project, GFP/RFP fluorescence, OD600, single point; GFP signal change (wild-type ribosome), % (test concentration not listed); hit rate 1.6% among 350,000; E. coli WT GFP vs humanized-ribosome RFP mutants, 24 h; stronger effect = lower value; DMSO median 0, no signal -100;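 active = significant combined selectivity score with lowered wild-type GFP, culture density cut under 30%, mutant RFP and density less affected; inactive = any of these conditions unmet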
Cneo AK release: Cryptococcus neoformans cell lysis inducers, primary screen, AK release luminescence, single concentration; lysis activity, % at 15 µM; C. neoformans lysis, adenylate kinase release luminescence, 4 h; normalised: neutral wells 0, clomiphene wells 100; hit rate 0.2% among 360,000;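 active = mean lysis activity across replicates of at least 80%, whatever share of replicates individually reach that level; inactive = mean lysis activity below 80%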
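Assay system: C. neoformans cells. Amount: yeast cell density of 5 × 10^6 cells/mL. Technique: AK luminescence. Buffer or medium: YPD. Times: static 4 h at 37 °C with compound, 1 h detection. Dosing: single-point compound dose. Read-out: lysis from increased AK signal.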
E-selectin induc: E-selectin induction in HUVECs, primary screen, imaging, HUVEC, immunofluorescence imaging, single point; activation, % at 7.58 µM; hit rate 0.37% among 260,000; normalized: neutral wells 0, TNF-alpha wells 100; P16581;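 active = mean E-selectin-positive cell signal at least 10% of the positive control, reached in at least 60% of replicates, without over 20% cell loss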
Target sequence (P16581 whole entry, looked up): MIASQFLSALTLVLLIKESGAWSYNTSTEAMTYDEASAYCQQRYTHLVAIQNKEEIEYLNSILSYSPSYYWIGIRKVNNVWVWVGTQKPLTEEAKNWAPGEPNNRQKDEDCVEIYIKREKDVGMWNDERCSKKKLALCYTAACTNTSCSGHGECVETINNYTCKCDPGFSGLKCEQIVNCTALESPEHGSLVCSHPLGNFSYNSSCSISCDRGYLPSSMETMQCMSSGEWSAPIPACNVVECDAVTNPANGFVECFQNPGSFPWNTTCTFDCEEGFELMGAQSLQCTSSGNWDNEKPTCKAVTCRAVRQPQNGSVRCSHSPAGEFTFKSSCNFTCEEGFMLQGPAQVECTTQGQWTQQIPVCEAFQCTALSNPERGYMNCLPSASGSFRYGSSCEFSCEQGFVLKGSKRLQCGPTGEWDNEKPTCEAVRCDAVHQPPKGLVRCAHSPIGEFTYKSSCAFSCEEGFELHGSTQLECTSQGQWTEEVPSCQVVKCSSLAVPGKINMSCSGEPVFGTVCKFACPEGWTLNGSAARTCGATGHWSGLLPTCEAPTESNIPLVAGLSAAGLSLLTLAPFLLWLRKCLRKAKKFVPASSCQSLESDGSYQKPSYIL
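material = human umbilical vein endothelial cells (HUVEC), E-selectin induction | quantity = 3,000 cells/well | medium = EGM-2 growth medium on 0.1% gelatin-coated wells | technique = immunofluorescence imaging | read-out basis = % PE-positive cells | control set = TNF-alpha positive control, DMSO neutral control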
DENV2 CPE: inhibitors of DENV2 cytopathic effect, primary screen, cell-based, plate reader, single concentration; DENV2-infected cells, cytopathic effect rescue; CPE inhibition, % at 9.99 µM; hit rate 1.7% among 350,000; AID 651640, 2012; in the data active = CPE inhibition above about 20%, passing the limit was not always enough; tested in BHK-21 cells;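 note: 0% = median of neutral control wells and 100% = median of positive control wells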
Active calls of the source: *; nt = no result given; ! = not confirmed by another sample; [ ] = remark or other dose.

SMILES	miR-122 sensor	rRNA inh HTS	Cneo AK release	E-selectin induc	DENV2 CPE
CCNC(=O)C[C@H]1CC[C@H](NC(=O)NC2CCCCC2)[C@@H](CO)O1	nt	-6	107*	1	nt
CCC1COC(c2cccn2Cc2ccc(Cl)cc2)=N1 (centres undefined)	-3	-22*	-7	nt	-2
CCS(=O)(=O)N1CCC2(CC1)CN(C(=O)NC(C)C)[C@H](CO)c1c2c2ccc(OC)cc2n1C	nt	-1	nt	0	14
CCCNC(=O)Nc1ccc2c(c1)OC[C@H](C)N(C(=O)c1ccccc1F)C[C@@H](C)[C@@H](OC)CN(C)C2=O	nt	-1	0	0	3
CCC(=O)Oc1ccc(C(=O)Nc2cccc(C(=O)NCC(C)C)c2)cc1	nt	-5	nt	0	-3
CO[C@H]1CN(C)C(=O)c2cc(NS(=O)(=O)c3cccc(F)c3)ccc2OC[C@@H](C)N(Cc2cc(F)ccc2F)C[C@@H]1C	-2[16.7 µM]	1	-3	0	22*
COc1ccccc1/C=C1\SC(=S)N(CCC(=O)Nc2cccc(O)c2)C1=O	nt	-31*	-1	nt	5
CCC(=O)N1N=C(c2ccccc2)CC1c1ccccc1 (centres undefined)	-3	-10	-4	2	4
CCC(C)c1ccccc1O (centres undefined)	2	0	1	nt	4
Oc1ccc(Cl)cc1/C=C/c1ccc2cccc(O)c2n1	140*	-62	nt	nt	-6
C[C@H](CO)N1C[C@H](C)[C@H](CN(C)C(=O)Nc2ccc(C(F)(F)F)cc2)Oc2ccc(NC(=O)NC3CCCCC3)cc2C1=O	-5[16.7 µM]	-4	-5	2	-4
C[C@H]1CCCCO[C@@H](CN(C)C(=O)C2CCCCC2)[C@@H](C)CN([C@@H](C)CO)C(=O)c2cc(NC(=O)Cc3ccccc3)ccc2O1	-6[16.7 µM]	-2	0	0	10
Cc1ccc(C)c(N(CC(=O)NC2CCCC2)C(=O)c2oc(C(C)(C)C)cc2C)c1	8	-16*	1	nt	-6
CCCC(=O)Nc1cccc(S(=O)(=O)N(C)c2ccccc2)c1	0	nt	nt	nt	nt
N#Cc1cccc(-c2ccc(C3[C@H]4CNC[C@@H]3N4C(=O)Nc3ccc(F)cc3)cc2)c1 (some centres undefined)	nt	-8	nt	1	23*!
COc1ccc(NC(=O)Nc2ccc3c(c2)C(=O)N([C@H](C)CO)C[C@H](C)[C@@H](CN(C)S(=O)(=O)c2cn(C)cn2)OCCCC[C@@H](C)O3)cc1	0[16.7 µM]	0	-2	0	-2
COC(=O)c1sc(-c2ccc(Cl)cc2)cc1N	-3	-1	9	0	0
Cc1oc2c(c(=O)c1C)C(=O)CC(c1ccccc1)C2 (centres undefined)	-1	nt	4	nt	nt
O=C(c1cccc(F)c1)N1CCCCN2[C@H](CO)[C@H](c3ccc(-c4cccnc4)cc3)[C@@H]2C1	-2[16.7 µM]	-4	-4	0	7
COc1ccc(OCC(O)CN2CCN(c3ccc(OC)cc3)CC2)cc1 (centres undefined)	0	8	-2	0	6
O=C(/C=C/c1ccc([N+](=O)[O-])cc1)Nc1cccc(S(=O)(=O)NC2=NCCCCC2)c1	nt	-9.4*	nt	0	-7
Cc1nn(-c2ccccc2)cc1/C=N/NC(N)=S	-11	-21*	19	nt	1
CC(C)NC(=O)Nc1ccc2c(c1)CC(=O)N([C@@H](C)CO)C[C@@H](C)[C@@H](CN(C)S(=O)(=O)c1ccc(Cl)cc1)O2	23[16.7 µM]	-3	102*	nt	3
C[C@H](CO)N1C[C@H](C)[C@@H](CN(C)C(=O)NC2CCCCC2)Oc2ccc(NC(=O)C3CCCCC3)cc2CC1=O	-3[16.7 µM]	1	0	-5	-1
CNC(=O)C[C@@H]1CC[C@@H]2[C@@H](COc3ccc(NC(=O)Nc4ccccc4F)cc3C(=O)N2C)O1	-5[16.7 µM]	-1	-3	0	nt
CCOC(=O)c1ccc(S(=O)(=O)N2CCC(N3CCCCC3)CC2)cc1	12	18	5	0	32*
COc1ccc2c3c(n(C)c2c1)[C@@H](CO)N(CC1CC1)CC31CN(C(=O)c2ccccc2)C1	nt	-3	nt	0	2
CCCNC(=O)c1ccc2c(=O)c(O)c(-c3ccc(C)cc3)[nH]c2c1	nt	-6	-3	2	-1

Screening results: PubChem, Broad Institute
